Assay results: ChEMBL document CHEMBL1157729, “Structure-activity relationship and mechanism of action studies of manzamine analogues for the control of neuroinflammation and cerebral infections” (J Med Chem, 2010)
≈ marks a conversion by molar mass, not a printed value. Calls of active or inactive are those of the source. The rule behind the calls is not given here.

Assays:
[1] = Selectivity index, ratio of IC50 for african green monkey (Cercopithecus aethiops) Vero cells to IC50 for chloroquine-sensitive Plasmodium falciparum; format: toxicity, cell-based
[2] = test system: Mycobacterium tuberculosis; assay: Antimycobacterial activity against Mycobacterium tuberculosis; format: functional
[3] = Selectivity index, ratio of IC50 for african green monkey (Cercopithecus aethiops) Vero cells to IC50 for chloroquine-resistant Plasmodium falciparum W2; format: toxicity, cell-based
[4] = Antineuroinflammatory activity in LPS-stimulated rat neonatal microglia assessed as inhibition of PMA-induced superoxide anion production preincubated 15 mins prior to PMA challenge measured after 70 mins; format: functional, cell-based
[5] = Antineuroinflammatory activity in LPS-stimulated rat neonatal microglia assessed as inhibition of PMA-induced TXB2 production preincubated 15 mins prior to PMA challenge measured after 70 mins; format: functional, cell-based
[6] = Antineuroinflammatory activity in LPS-stimulated rat neonatal microglia assessed as drug level causing 50% PMA-induced LDH release preincubated 15 mins prior to PMA challenge measured after 70 mins; format: functional
Procedure, shortened: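 Neonatal rat microglia (2 × 10^5/well) primed with E. coli LPS 0.3 ng/mL for 17 h at 35.9 °C, washed with HBSS, given compound (0.01–10 μM) or DMSO 15 min, then PMA 1 μM; LDH read spectrophotometrically after 70 min; LDH50 relative to Triton X-100 (0.1%) release; duplicates.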

Plasmodium berghei [7] = assay: Antiplasmodial activity against Plasmodium berghei NK65 infected in Swiss Webster mice (Mus musculus) assessed as suppression of parasitaemia at 10 mg/kg, intraperitoneally administered 1 day after infection for 3 days measured after 5 days post infection relative to control; format: functional; details: route intraperitoneal
Plasmodium berghei [8] = assay: Antiplasmodial activity against Plasmodium berghei NK65 infected in Swiss Webster mice (Mus musculus) assessed as suppression of parasitaemia at 10 mg/kg, intraperitoneally administered 1 day after infection for 3 days measured after 7 days post infection relative to control; format: functional; details: route intraperitoneal
Plasmodium berghei [9] = assay: Antiplasmodial activity against Plasmodium berghei NK65 infected in Swiss Webster mice (Mus musculus) assessed as survivability at 10 mg/kg, intraperitoneally administered 1 day after infection for 3 days measured after 28 days post infection; format: functional, organism-based; set-up: dose 10 mg/kg
Plasmodium berghei [10] = assay: Antiplasmodial activity against Plasmodium berghei NK65 infected in Swiss Webster mice (Mus musculus) at 10 mg/kg, intraperitoneally administered 1 day after infection for 3 days; format: functional; details: route intraperitoneal
Plasmodium berghei [11] = assay: Antiplasmodial activity against Plasmodium berghei NK65 infected in Swiss Webster mice (Mus musculus) assessed as parasitaemia cure at 10 mg/kg, intraperitoneally administered 1 day after infection measured after 28 days post infection; format: functional
Plasmodium berghei [12] = assay: Toxicity in Plasmodium berghei NK65 infected Swiss Webster mice (Mus musculus) assessed as weight loss at 10 mg/kg, intraperitoneally administered 1 day after infection measured after 28 days post infection; format: organism-based; set-up: dose 10 mg/kg, route intraperitoneal; details: in vivo, ip, 672 h
Plasmodium falciparum [13] = assay: Antiplasmodial activity against chloroquine-sensitive Plasmodium falciparum D6 after 72 hrs by LDH assay; format: functional, organism-based; details: Plasmodium falciparum, D6, 72 h; read-out: IC50
Plasmodium falciparum [14] = assay: Antiplasmodial activity against chloroquine-resistant Plasmodium falciparum W2 after 72 hrs by LDH assay; format: functional, organism-based; details: Plasmodium falciparum, W2, 72 h; read-out: IC50
Vero [15] = assay: Cytotoxicity against african green monkey Vero cells up to 4.6 ug/mL after 48 hrs by neutral red assay; format: cell-based; details: chlorocebus sabaeus
Procedure, shortened: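 Vero cells were seeded at 25,000 cells/well and incubated for 24 h, then exposed to serially diluted samples for 48 h. Viable cells were counted by Neutral Red assay, with doxorubicin as positive control. IC50 was taken from dose-response curves.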

Candida albicans = assay: Antifungal activity against Candida albicans ATCC 90028; format: functional, organism-based
Procedure, shortened: (§1)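 Broth microdilution per modified CLSI method; samples serially diluted in 20% DMSO/saline, tested in duplicate; inocula set by OD630 of suspensions in incubation broth; growth read at 630 nm before and after incubation; amphotericin B drug control.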

Cryptococcus neoformans = assay: Antifungal activity against Cryptococcus neoformans ATCC 90113; format: functional, organism-based; procedure, shortened: as §1
[16] = test system: Mycobacterium intracellulare; assay: Antimycobacterial activity against Mycobacterium intracellular ATCC 23068; format: functional, organism-based
Procedure, shortened: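 Modified Franzblau method; samples serially diluted in 20% DMSO/saline, tested in duplicate; inoculum set by OD630; fluorescence read at 544ex/590em before and after incubation; ciprofloxacin drug control.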

[17] = Cytotoxicity against LPS-stimulated rat neonatal microglia assessed as LDH release
Procedure, shortened: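 Rat neonatal microglia (2×10^5/well) primed with E. coli LPS (0.3 ng/mL) for 17 h at 35.9 °C. Washed into HBSS, given compound (0.01-10 μM) or DMSO for 15 min, then PMA (1 μM) for 70 min, in duplicate. LDH release read spectrophotometrically. LDH50 is the concentration giving 50% of the LDH release seen with 0.1% Triton X-100.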

Vero [18] = assay: Cytotoxicity against african green monkey Vero cells after 48 hrs by neutral red assay; format: cell-based; details: chlorocebus sabaeus
Procedure, shortened: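 Vero cells seeded at 25,000/well and grown 24 h, then exposed to serially diluted samples for 48 h. Viable cells measured by neutral red assay, with doxorubicin as positive control. IC50 taken from dose-response curves.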

[19] = test system: Mycobacterium tuberculosis; assay: Antimycobacterial activity against Mycobacterium tuberculosis H37Rv; format: functional, organism-based
HeLa [20] = assay: Cytotoxicity against human HeLa cells after 48 hrs by trypan blue exclusion assay; format: functional
HeLa [21] = assay: Cell cycle arrest in human HeLa cells assessed as increase in G0/G1 phase accumulation at 5 uM after 24 hrs by FACS analysis; format: functional
HeLa [22] = assay: Cell cycle arrest in human HeLa cells assessed as increase in G0/G1 phase accumulation at 10 uM after 24 hrs by FACS analysis; format: functional
HeLa [23] = assay: Cell cycle arrest in human HeLa cells assessed as increase in G0/G1 phase accumulation at 20 uM after 24 hrs by FACS analysis; format: functional
HeLa [24] = assay: Cell cycle arrest in human HeLa cells assessed as increase in S phase accumulation at 3 uM after 24 hrs by FACS analysis; format: functional
HeLa [25] = assay: Cell cycle arrest in human HeLa cells assessed as increase in S phase accumulation at 5 uM after 24 hrs by FACS analysis; format: functional
HeLa [26] = assay: Cell cycle arrest in human HeLa cells assessed as increase in S phase accumulation at 10 uM after 24 hrs by FACS analysis; format: functional
HeLa [27] = assay: Cell cycle arrest in human HeLa cells assessed as increase in G0/G1 phase accumulation at 3 uM after 24 hrs by FACS analysis; format: functional
HeLa [28] = assay: Cell cycle arrest in human HeLa cells assessed as increase in S phase accumulation at 20 uM after 24 hrs by FACS analysis; format: functional
HeLa [29] = assay: Cell cycle arrest in human HeLa cells assessed as decrease in G2/M phase accumulation at 3 uM after 24 hrs by FACS analysis; format: functional; set-up: scale not given: the % may be the effect or the level left
HeLa [30] = assay: Cell cycle arrest in human HeLa cells assessed as decrease in G2/M phase accumulation at 5 uM after 24 hrs by FACS analysis; format: functional; set-up: scale not given: the % may be the effect or the level left
HeLa [31] = assay: Cell cycle arrest in human HeLa cells assessed as decrease in G2/M phase accumulation at 10 uM after 24 hrs by FACS analysis; format: functional; set-up: scale not given: the % may be the effect or the level left
HeLa [32] = assay: Cell cycle arrest in human HeLa cells assessed as decrease in G2/M phase accumulation at 20 uM after 24 hrs by FACS analysis; format: functional; set-up: scale not given: the % may be the effect or the level left
Tubulin (Sus scrofa) [33] = target: T1, Tubulin (Sus scrofa) (UniProt P02554+P02550); assay: Inhibition of pig brain tubulin polymerization up to 30 mins by turbidimetry
T1 sequence (P02550 whole entry, looked up): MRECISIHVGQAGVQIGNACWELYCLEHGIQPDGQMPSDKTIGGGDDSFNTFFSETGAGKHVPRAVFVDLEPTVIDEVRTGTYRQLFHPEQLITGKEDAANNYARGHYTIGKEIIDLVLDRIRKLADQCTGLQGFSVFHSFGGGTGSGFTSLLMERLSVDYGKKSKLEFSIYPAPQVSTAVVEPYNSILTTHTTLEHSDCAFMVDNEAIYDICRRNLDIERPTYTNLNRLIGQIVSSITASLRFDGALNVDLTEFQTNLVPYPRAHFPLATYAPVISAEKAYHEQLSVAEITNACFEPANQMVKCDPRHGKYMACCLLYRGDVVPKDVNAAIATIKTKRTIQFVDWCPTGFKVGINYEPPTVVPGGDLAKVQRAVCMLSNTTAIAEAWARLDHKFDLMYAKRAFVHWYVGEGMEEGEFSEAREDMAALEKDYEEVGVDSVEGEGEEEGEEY
T1 sequence (P02554 whole entry, looked up): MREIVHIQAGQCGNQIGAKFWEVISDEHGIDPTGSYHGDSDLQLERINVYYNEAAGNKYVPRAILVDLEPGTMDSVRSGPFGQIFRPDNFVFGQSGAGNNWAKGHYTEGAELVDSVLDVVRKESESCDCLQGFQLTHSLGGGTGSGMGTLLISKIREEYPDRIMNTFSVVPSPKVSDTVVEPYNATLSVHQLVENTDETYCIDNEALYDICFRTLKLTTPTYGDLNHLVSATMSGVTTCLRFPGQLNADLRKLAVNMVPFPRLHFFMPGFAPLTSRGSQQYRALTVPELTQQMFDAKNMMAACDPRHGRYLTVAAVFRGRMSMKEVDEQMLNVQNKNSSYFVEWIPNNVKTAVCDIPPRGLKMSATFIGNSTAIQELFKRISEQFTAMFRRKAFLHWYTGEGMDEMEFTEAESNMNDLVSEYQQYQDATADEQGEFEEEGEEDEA

Tubulin (Sus scrofa) [34] = target: T1, Tubulin (Sus scrofa); assay: Inhibition of pig brain tubulin polymerization after 30 to 60 mins in presence of GTP and glutamate by turbidimetry

For `Oc1cccc2c1[nH]c1c(C3=C[C@@]4(O)CC/C=C\CCCCN5CC[C@@H]3[C@]3(CC6/C=C\CCCCN6[C@H]34)C5)nccc12` (stereo not given in full), which “Ratio IC50” value [1] is on record?
Its value is 180.

What about the MIC [2] of the same compound?
The MIC was 0.91 µg/mL (≈ 1.61 µM).

What about the selectivity ratio ([3]; Vero cells, read-out: Ratio IC50) of the same compound?
Its selectivity ratio is 25.

What about the “Ratio IC50” value ([3]; vero) of the same compound?
The value was 140.

And the IC50 [4]?
The IC50 was > 10 µM.

And the IC50 [5]?
Its IC50 is 0.5 µM.

And the Activity [6]?
Its Activity is >10 µM.

And the Activity (Plasmodium berghei [7])?
The Activity was 100%.

And the Activity (Plasmodium berghei [8])?
Its Activity is 100%.

And the Activity (Plasmodium berghei [9])?
Its Activity is “Active”.

And the MST (Plasmodium berghei [10])?
Its MST is > 28 days.

And the Activity (Plasmodium berghei [11]; route intraperitoneal)?
Its Activity is 80%.

And the Activity (Plasmodium berghei [12])?
The Activity was “Toxic”.

For `O[C@]12C=C(C3NCCc4c3[nH]c3ccccc43)[C@@H]3CCN(CCCC/C=C\CC1)C[C@@]31C[C@@H]3/C=C\CCCCN3[C@H]12` (stereo not given in full) [MANZAMINE D], which IC50 (Plasmodium falciparum [13]) is on record?
The IC50 was 0.09 µg/mL (≈ 0.163 µM).

What about the IC50 (Plasmodium falciparum [14]) of the same compound?
The IC50 was 0.088 µg/mL (≈ 0.159 µM).

And the Activity (Vero [15])?
The Activity was “Non-toxic”.

What about the IC50 (Candida albicans) of the same compound?
The IC50 was 15 µg/mL (≈ 27.1 µM).

What about the IC50 (Cryptococcus neoformans) of the same compound?
The IC50 was 0.8 µg/mL (≈ 1.45 µM).

And the IC50 [16]?
Its IC50 is 0.1 µg/mL (≈ 0.181 µM).

And the IC50 [4]?
Its IC50 is 2.45 µM.

And the IC50 [5]?
Its IC50 is 2.1 µM.

And the Activity [6]?
The Activity was 1 µM.

And the Activity [17]?
Its Activity is “Toxic”.

For `CC(C)Cn1c2ccccc2c2ccnc(C3=C[C@@]4(O)CC/C=C\CCCCN5CC[C@@H]3[C@]3(C[C@@H]6/C=C\CCCCN6[C@H]34)C5)c21` [9-N-ISOBUTYLMANZAMINE A], which IC50 (Plasmodium falciparum [13]) is on record?
The IC50 was 0.039 µg/mL (≈ 0.0645 µM).

And the IC50 (Plasmodium falciparum [14])?
Its IC50 is 0.078 µg/mL (≈ 0.129 µM).

What about the IC50 (Vero [18]) of the same compound?
Its IC50 is 0.4 µg/mL (≈ 0.661 µM).

What about the MIC [19] of the same compound?
The MIC was 4.6 µg/mL (≈ 7.6 µM).

And the IC50 (Candida albicans)?
The IC50 was 10 µg/mL (≈ 16.5 µM).

And the IC50 (Cryptococcus neoformans)?
Its IC50 is 3 µg/mL (≈ 4.96 µM).

And the IC50 [16]?
The IC50 was 1 µg/mL (≈ 1.65 µM).

What about the IC50 [4] of the same compound?
The IC50 was 5.7 µM.

What about the IC50 [5] of the same compound?
The IC50 was > 10 µM.

And the Activity [6]?
The Activity was >10 µM.

What about the Activity (HeLa [20]) of the same compound?
Its Activity is >30 µg/mL.

What about the Activity (HeLa [21]) of the same compound?
The Activity was 54.9%.

And the Activity (HeLa [22])?
Its Activity is 51.1%.

What about the Activity (HeLa [23]) of the same compound?
Its Activity is 52.3%.

And the Activity (HeLa [24])?
Its Activity is 16.6%.

What about the Activity (HeLa [25]) of the same compound?
The Activity was 16.4%.

What about the Activity (HeLa [26]) of the same compound?
The Activity was 19.5%.

What about the Activity (HeLa [27]) of the same compound?
The Activity was 54.2%.

What about the Activity (HeLa [28]) of the same compound?
The Activity was 19.1%.

What about the Activity (HeLa [29]) of the same compound?
Its Activity is 19.2%.

What about the Activity (HeLa [30]) of the same compound?
Its Activity is 17.8%.

And the Activity (HeLa [31])?
Its Activity is 17%.

What about the Activity (HeLa [32]) of the same compound?
The Activity was 17.4%.

For `O[C@]12C=C(c3nccc4c3[nH]c3ccccc34)[C@@H]3CCN(CCCC/C=C\CC1)C[C@@]31C[C@@H]3/C=C\CCCCN3[C@H]12`, which inhibition (Plasmodium berghei [9]) is on record?
Its inhibition is “inactive”.

And the inhibition (Plasmodium berghei [11])?
The inhibition was “inactive”.

And the inhibition (Tubulin (Sus scrofa) [33])?
The inhibition was “inactive”.

And the inhibition (Tubulin (Sus scrofa) [34])?
The inhibition was “inactive”.
